# In the library only some 2.2% were active in any assay of this set; here they are far more common.
# SUMO1 PPI mod = SUMO1-SIM interaction modulation | P63165 | SUMO1 binding to a labelled peptide, TR-FRET, 1 h | inhibition, % at 20 µM | 360,000 compounds, 0.33% hits | AID 602429; in the data active means inhibition above about 37%
# Target sequence (P63165 whole entry, looked up): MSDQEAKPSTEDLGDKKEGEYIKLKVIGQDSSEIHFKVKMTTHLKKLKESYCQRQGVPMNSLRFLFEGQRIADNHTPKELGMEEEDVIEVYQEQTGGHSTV
# STEP block = blocks human striatal-enriched tyrosine phosphatase; P54829; recombinant STEP, OMFP fluorogenic substrate, fluorescence; inhibition, % at 20 µM; 360,000 compounds, 0.25% hits;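 active means inhibition at 20 µM, scaled per plate between control wells, above about 37%, limit read from the data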;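 further: 0% = DMSO with enzyme and substrate and 100% = substrate only without enzyme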
#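 Test system: STEP tyrosine phosphatase / Reagent: OMFP at 25 µM / Doses: 20 µM, 1% DMSO / Read-out: percent inhibition scaled to no-enzyme and uninhibited-enzyme controls, plate-pattern corrected / Detection: FITC-channel fluorescence of OMFP product / Medium: Bis-Tris buffer pH 6.0, 2.5 mM DTT, 0.005% Tween 20 / Schedule: 20 min at room temperature, dark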
# GRK2 inh = inhibitors of human GRK2 displacing RNA aptamer | P25098 | 330,000 compounds, 0.59% hits | bead flow cytometry, FAM-aptamer displacement from GRK2 | inhibition of aptamer binding, % at 10 µM;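 active means inhibition of aptamer binding above 40%, roughly 3 SD of noise, on plates passing a quality check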;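 further: median bead fluorescence of bound FAM aptamer so fluorescent compounds give negative values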
# LMPTP inh = blocks human LMPTP phosphatase; P24666; AID 651560; inhibition, % at 20 µM; recombinant LMPTP-A, OMFP fluorogenic substrate, fluorescence intensity; 360,000 compounds, 0.22% hits;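 active means compounds that cut the enzyme signal by at least half of the control window in the single-dose screen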;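 further: plate controls were DMSO wells with enzyme plus substrate for no effect and substrate without enzyme for full effect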
# Target sequence (P24666 whole entry, looked up): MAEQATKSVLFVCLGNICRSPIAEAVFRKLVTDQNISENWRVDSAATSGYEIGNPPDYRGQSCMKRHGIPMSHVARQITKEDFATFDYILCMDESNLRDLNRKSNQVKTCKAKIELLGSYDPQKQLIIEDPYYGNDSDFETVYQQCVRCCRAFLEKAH
#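 Test system: LMPTP-A phosphatase enzyme. Amount: LMPTP-A at 0.625 nM final in the reaction. Reagent: OMFP substrate, 400 µM final. Times: 50 min at room temperature. Signal: endpoint fluorescence intensity from OMFP dephosphorylation. Read-out basis: % inhibition. Benchmarks: no-enzyme and uninhibited controls.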
# Scp-1 inhibitor = blocks human Scp-1 phosphatase activity. Q9GZU7. Recombinant Scp1, phosphopeptide, malachite green phosphate absorbance. inhibition, % at 20 µM. 340,000 compounds, 0.88% hits. AID 493091;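 active means inhibition above about 50% at 20 µM, limit read from the data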;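 further: plate controls were DMSO wells with enzyme for no effect and wells lacking enzyme for full effect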
# Target sequence (Q9GZU7 76-261 limits assumed): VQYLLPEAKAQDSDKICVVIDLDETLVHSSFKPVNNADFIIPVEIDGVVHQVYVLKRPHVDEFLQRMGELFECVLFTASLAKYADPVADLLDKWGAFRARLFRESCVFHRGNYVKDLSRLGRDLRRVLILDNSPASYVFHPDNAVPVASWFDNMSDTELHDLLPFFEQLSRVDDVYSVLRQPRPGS
#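 Incubation: 45 min enzyme reaction at room temperature / System: truncated SCP-1 phosphatase (76-261aa) / Reagent: Phospho 17-mer peptide substrate / Buffer or medium: Acidic Tris acetate buffer with magnesium and detergent / Signal: absorbance at 630 nm / Doses: one concentration, 20 µM, with 1.0% DMSO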
# DNMT1 inh = DNMT1 (human) enzyme inhibition | DNMT1 molecular beacon, Hinp1I cleavage, fluorescence | AID 588458 | inhibition (reported as % activation of signal), % at 10 µM | P26358 | 360,000 compounds, 0.83% hits; in the data active means inhibition above about 50%
# DNMT1 interf DR = beacon fluorescence artifact, dose response counter-screen | 200 tested, under 10 active | IC50, µM | shares compounds with DNMT1 inh | molecular beacon fluorescence, spectral interference counter-screen; call rule not given here
# DNMT1 inh conf = DNMT1 inhibition confirmation, single concentration; 2,300 compounds, 8% hits; shares compounds with DNMT1 inh; inhibition, % at 10 µM; AID 602385; DNMT1 molecular beacon HinP1I cleavage, fluorescence;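 active means average inhibition of at least 30% in the single-concentration confirmation test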
# Beacon interf = counter-screen for DNMT1 inhibitors: spectral interference | shares compounds with DNMT1 inh | DNMT1 molecular beacon spectral interference counterscreen, fluorescence 485/520 | activation (fluorescence interference), % at 10 µM | 2,300 compounds, 1% hits | AID 602387;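 active means activation of at least 30% at 10 µM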;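 further: DNMT1 catalytic domain with a HinP1I cleavage step and a FAM/dabcyl DNA beacon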
# * = called active by the depositor; · = not tested or not shown.
SMILES,SUMO1 PPI mod,STEP block,GRK2 inh,LMPTP inh,Scp-1 inhibitor,DNMT1 inh,DNMT1 inh conf,Beacon interf,others
O=C(CSc1nc2ccccc2c2nc3ccccc3n12)NCc1ccco1,6,2,2,6,25,71*,15,1,
CCOc1ccc2ccccc2c1CNc1nnnn1CC,-5,1,1,-1,1,92*,0,0,
O=C(N/N=C/c1cc2c(cc1Br)OCO2)c1ccccn1,-27,1,0,-1,-5,3,·,·,
FC(F)(F)c1cccc(Cn2c3[n+](c4ccc(C(F)(F)F)cc42)CCCCC3)c1,-4,1,0,-4,9,2,·,·,
COc1ccc2nc(N3CCCC3)[nH]c2c1,-1,1,0,-1,-8,88*,6,2,
COC(=O)Cn1c(=NC(=O)c2sc3ccccc3c2Cl)sc2cc(S(N)(=O)=O)ccc21,-5,4,0,33,1,66*,3,-10,
CN(C)c1nc(N2CCOCC2)nc(N(c2ccccc2)c2ccccc2)n1,6,-5,·,-2,-2,-1,·,·,
Cc1cc(/C=N\NC(=O)COc2cccc3cccnc23)c(C)n1-c1ccccc1,1,2,0,2,-2,-9,·,·,
C=CCn1c(SCC(=O)c2[nH]c(C)c(C(=O)OCC)c2C)nc2scc(-c3ccccc3)c2c1=O,-4,4,1,1,-10,57*,1,2,
Cc1cccc(CN2[C@H](COCc3ccccc3)C=CS2(=O)=O)c1,11,5,·,-1,·,-5,·,·,
Cc1ccc(NC(=O)CSc2nnnn2C2CCCC2)cc1S(=O)(=O)N1CCOCC1,0,-2,0,0,-7,2,·,·,
COc1ccc(NC(=O)c2ccccc2NC(=O)CSc2ccccc2)cc1,-1,-3,0,-1,-5,3,·,·,
Cc1c(NC2=NC3(CCCCC3)Cc3ccccc32)c(=O)n(C)n1-c1ccccc1,9,1,0,7,0,83*,-1,-2,
CN(CCNC(=O)c1cc2c(=O)n(C)c3ccccc3c2n1C)Cc1ccccc1,5,0,0,0,-16,1,·,·,
CC(OC(=O)Cc1ccsc1)C(=O)Nc1ccc(C(N)=O)cc1 (stereo not drawn),1,-3,0,0,-5,7,·,·,
c1ccc(-c2cnn3c(-c4ccccc4)c(-c4ccccc4)nc3n2)cc1,-50,-190,·,-6,6,178*,13,60*,
OC(CNCc1ccccc1)COCc1ccc(Cl)cc1 (stereo not drawn),-1,-3,0,0,-15,1,·,·,
Cc1oc2c(c1C(=O)c1ccc(Cl)cc1)C(=O)C(=O)c1ccccc1-2,16,10,·,2,0,74*,21,-9,DNMT1 interf DR=>99
FC(F)(F)c1cc(Cl)c2nc(-c3ccccc3)c(Cc3cccc(Cl)c3)n2c1,6,·,·,4,·,·,·,·,
Nc1ccc(S(=O)(=O)c2ccc(N3CCOCC3)c(N)c2)cc1,1,-2,·,-3,·,1,·,·,
COc1ccc2[nH]c3c(c2c1)CCN1C(=O)C(CC(=O)NCC24CC5CC(CC(C5)C2)C4)C[C@H](C(=O)N2CCCCC2)[C@@]31C (stereo partly drawn),6,-2,0,2,1,-9,·,·,
O=[N+]([O-])c1ccccc1S(=O)(=O)Nc1ccc(S(=O)(=O)Nc2nccs2)cc1,-12,2,0,0,10,2,·,·,
O=C(NCC1CCCN(Cc2cccc(C(F)(F)F)c2)C1)c1ccc(F)cc1 (stereo not drawn),-3,-2,2,-1,0,132*,2,0,
S=c1[nH]nc(-c2ccccc2Cl)n1/N=C/C=C/c1ccco1,3,0,0,3,15,24,·,·,
Cc1ccccc1-c1cc2nc(NCCN3CCCC3)n(C)c(=O)c2s1,-25,0,·,1,·,-10,·,·,
SMILES,SUMO1 PPI mod,STEP block,GRK2 inh,LMPTP inh,Scp-1 inhibitor,DNMT1 inh,DNMT1 inh conf,Beacon interf,others
OC(c1cccnc1)c1nc(/C=C/c2ccc(C(F)(F)F)cc2)cs1 (stereo not drawn),4,-2,·,3,·,9,·,·,
O=C(C[C@H]1C/C=C\C[C@@H](Cc2ccc(F)cc2)C(=O)O[C@H](c2ccccc2)CNC1=O)N[C@@H](CO)Cc1ccccc1,0,0,0,1,0,85*,0,-6,
CC(=O)Nc1ccc(S(=O)(=O)NCC(CCC(=O)O)C(F)(F)F)cc1 (stereo not drawn),0,-3,2,-2,1,60*,0,4,
Cc1ccccc1N(C(=O)Cc1ccsc1)C(C(=O)NC1CCCCC1)c1ccc(F)cc1 (stereo not drawn),1,-3,2,0,-3,59*,1,1,
CC(=O)c1ccc(N2CCN(C(=O)Cc3n[nH]c(=O)c4ccccc34)CC2)cc1,0,-1,1,0,-3,66*,1,1,
Cc1ccc(CN2C(=O)N/C(=C\c3ccc(-c4ccc(C(=O)O)cc4C)o3)C2=O)cc1,21,10,17,4,71*,126*,10,-3,
CCn1cnc2c1c(=O)n(Cc1cccc(Br)c1)c(=O)n2Cc1ccccc1,6,0,0,2,-10,68*,9,10,
CC1(C(=O)NCCC(F)(F)F)Cc2c(-c3cccc(C(F)(F)F)c3)ccnc2O1 (stereo not drawn),3,1,·,-1,·,5,·,·,
CCOC(=O)C1C(C(=O)OCC)C(C)(C)C1N(C)C (stereo not drawn),11,-4,·,0,·,2,·,·,
O=c1[nH]c(=S)[nH]c2c1[C@H](CCc1cccc(Cl)c1)O[C@H](C1CCCC1)C2,9,·,·,1,·,·,·,·,
C[C@@H]1Cc2[nH][nH]c(=O)c2[C@H](C)O1,1,·,·,0,·,·,·,·,
O=C(Nc1nc2ccc(F)cc2s1)c1cccc(S(=O)(=O)N2CCc3ccccc32)c1,1,-1,5,3,-12,-8,·,·,
Cc1cc2oc3ccc(NCCCn4ccnc4)cc3c(=O)c2cc1C,19,1,1,1,-4,56*,1,1,
O=C(Nc1cccc(S(=O)(=O)N2CCCC2)c1)c1ccc2c(c1)OCO2,0,-1,2,-1,-5,95*,10,9,
Cc1cc(SCC(=O)NC(=O)NCc2ccco2)nc2c(C)cccc12,6,3,0,-2,41,53*,0,0,

# Screening results as filed in PubChem BioAssay.
